Source: ChEMBL document CHEMBL1131032, “Selective endothelin A receptor antagonists. 3. Discovery and structure-activity relationships of a series of 4-phenoxybutanoic acid derivatives” (J Med Chem, 1998)
The source made the active and inactive calls. No cut-off for these calls is given here. Where a SMILES comes first, the peptide text is derived from it. [ ]: non-standard residue; d: D form.

Columns and labels:
[1] = target: T1, Endothelin-1 receptor (Rattus norvegicus, UniProt P26684); assay: In vitro inhibition of [125I]ET1 binding to rat A10 cell Endothelin A receptor.; type: cell-based
T1 sequence (P26684 whole entry): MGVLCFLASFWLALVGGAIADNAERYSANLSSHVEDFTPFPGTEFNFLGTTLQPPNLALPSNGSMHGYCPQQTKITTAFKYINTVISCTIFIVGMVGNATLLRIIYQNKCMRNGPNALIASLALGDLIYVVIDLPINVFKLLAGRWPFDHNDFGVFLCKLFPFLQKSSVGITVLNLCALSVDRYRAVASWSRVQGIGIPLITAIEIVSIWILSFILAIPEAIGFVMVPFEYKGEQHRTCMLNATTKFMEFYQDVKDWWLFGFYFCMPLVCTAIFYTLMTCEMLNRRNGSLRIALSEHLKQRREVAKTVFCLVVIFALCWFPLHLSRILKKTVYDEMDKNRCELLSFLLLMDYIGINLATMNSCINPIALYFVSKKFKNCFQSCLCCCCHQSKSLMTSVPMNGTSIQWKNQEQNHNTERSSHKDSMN
Method in brief: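 Rat A10 cells were harvested, washed in 50 mM Hepes pH 7.3 with 1 mM CaCl2 and 5 mM MgCl2, and frozen. Nonspecific binding was defined with 500 nM ET-1. IC50 came from curve fitting; mean of n ± SEM.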

[2] = target: T2, Endothelin receptor type B (Rattus norvegicus, UniProt P21451); assay: In vitro inhibition of [125I]ET1 binding to rat cerebellum Endothelin B receptor.; type: tissue-based
T2 sequence (P21451 whole entry): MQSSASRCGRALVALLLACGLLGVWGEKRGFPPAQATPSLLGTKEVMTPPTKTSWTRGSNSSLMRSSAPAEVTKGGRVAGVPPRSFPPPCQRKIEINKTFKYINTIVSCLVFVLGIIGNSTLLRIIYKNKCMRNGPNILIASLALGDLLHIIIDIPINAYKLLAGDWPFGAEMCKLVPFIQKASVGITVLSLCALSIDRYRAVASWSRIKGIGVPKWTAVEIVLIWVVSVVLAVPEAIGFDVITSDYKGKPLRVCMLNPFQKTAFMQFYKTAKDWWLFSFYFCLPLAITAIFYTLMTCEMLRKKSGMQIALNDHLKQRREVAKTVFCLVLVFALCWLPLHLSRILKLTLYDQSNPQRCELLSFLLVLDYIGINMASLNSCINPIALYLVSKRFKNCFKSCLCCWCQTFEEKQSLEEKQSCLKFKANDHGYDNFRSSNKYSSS
Method in brief: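 Rat cerebellum was homogenized in Tris/sucrose/EDTA buffer with protease inhibitors; the 40000g membrane pellet was used. Nonspecific binding was defined with 500 nM ET-1. IC50 by curve fitting; single experiment.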

[3] = species on record: Rattus norvegicus; assay: Antagonism of ET-1 mediated contraction of isolated de-endothelialized rat aortic rings; type: functional, Aorta
[4] = system: Rattus norvegicus; assay: Effect of compound on ET-1 induced changes in diastolic blood pressure in the pithed rat pretreated with BQ 788 (3 mg/kg) at 7.5 uM/kg (iv) dose; type: functional, Artery
Method in brief: (§1)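 Male Sprague-Dawley rats (250–350 g), isoflurane-anesthetized, pithed and artificially respired. Dosing via the jugular vein; blood pressure via carotid artery transducer. BQ 788 (3 mg/kg) and test compound given iv 10 min before a bolus ET-1 dose–pressor curve (0.01–10 nmol/kg). Fold rightward shift from vehicle measured at the ET-1 dose giving a 40 mmHg diastolic change. Mean of 4–6 rats.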

[5] = system: Rattus norvegicus; assay: Effect of compound on ET-1 induced changes in diastolic blood pressure in the pithed rat pretreated with BQ 788 (3 mg/kg) at 25 uM/kg (iv) dose; type: functional, Artery; method in brief: as §1
[6] = system: Rattus norvegicus; assay: Effect of compound on ET-1 induced changes in diastolic blood pressure in the pithed rat pretreated with BQ 788 (3 mg/kg) at 2.5 uM/kg (iv) dose; NS = Not significant; type: functional, organism-based; conditions: Artery; method in brief: as §1
[7] = system: Rattus norvegicus; assay: Effect of compound on ET-1 induced changes in diastolic blood pressure in the pithed rat pretreated with BQ 788 (3 mg/kg) at 75 uM/kg (iv) dose; type: functional, Artery; method in brief: as §1

| IC50 [1] [nM] | IC50 [2] [nM] | Structure (SMILES) | other results |
| --- | --- | --- | --- |
| 871 | > 30000 | Cc1ccccc1C(CCC(=O)O)Oc1cccc(OCc2ccsc2)c1 (stereo not drawn) | – |
| 26 | 10000 | CC(=O)c1ccc(OCc2ccsc2)cc1OC(CCC(=O)O)c1ccccc1C (stereo not drawn) | – |
| 20 | 10000 | Cc1ccccc1[C@@H](CCC(=O)O)Oc1cc(OCc2ccncc2)ccc1C#N | pKB [3]: 7.1 |
| 40 | 10000 | Cc1ccccc1C(CCC(=O)O)Oc1cc(OCc2ccsc2)ccc1-c1ccccn1 (stereo not drawn) | – |
| – | > 10000 | Cc1ccccc1[C@@H](CCC(=O)O)Oc1cc(OCc2ccsc2)ccc1C#N | pKB [3]: 7.4 |
| 5 | 10000 | Cc1ccccc1[C@@H](CCC(=O)O)Oc1cc(OCc2cccnc2)ccc1C#N | Shift [4]: 2.27; Shift [5]: 10.48; Shift [6]: inactive; Shift [7]: 36.58 |
| 69 | 10000 | Cc1ccccc1[C@@H](CCC(=O)O)Oc1cc(OCc2ccc3c(c2)OCO3)ccc1C#N | – |
| 7 | 10000 | Cc1ccccc1[C@@H](CCC(=O)O)Oc1cc(OCc2cnsc2)ccc1C#N | pKB [3]: 7.3 |
| 20 | 10000 | Cc1ccccc1C(CCC(=O)O)Oc1cc(OCc2ccsc2)ccc1-c1cc[nH]n1 (stereo not drawn) | – |
| 110 | > 30000 | Cc1ccccc1C(CCC(=O)O)C(=O)c1cccc(OCc2ccsc2)c1 (stereo not drawn) | pKB [3]: 5.7 |
| – | 5000 | Cc1ccccc1C(CCC(=O)O)Oc1cc(OCc2ccsc2)ccc1C#N (stereo not drawn) | – |
| 1000 | > 30000 | O=C(O)c1cc(-c2ccc(OCc3ccccc3)cc2OCc2ccccc2)n[nH]1 | – |
| 20 | 10000 | Cc1ccccc1C(CCC(=O)O)Oc1cc(OCc2ccsc2)ccc1-c1ncco1 (stereo not drawn) | – |
| 29 | 10000 | Cc1ccccc1C(CCC(=O)O)Oc1cc(OCc2ccsc2)ccc1C(N)=O (stereo not drawn) | – |
| 7 | 3000 | Cc1ccccc1C(CCC(=O)O)Oc1cc(OCc2ccsc2)ccc1-c1cc(C(=O)O)[nH]n1 (stereo not drawn) | pKB [3]: 7.3 |
| 163 | > 10000 | Cc1ccccc1C(CCC(=O)O)Oc1cc(OCc2ccsc2)ccc1-c1ncc[nH]1 (stereo not drawn) | – |
| 14 | – | CC(C)C[C@@H]1NC(=O)[C@@H](C(C)C)NC(=O)[C@@H]2CCCN2C(=O)[C@@H](CC(=O)O)NC(=O)[C@@H](Cc2c[nH]c3ccccc23)NC1=O [BQ-123] (cyclo(L[dW][dD]P[dV])) | – |
| – | 10000 | Cc1ccccc1[C@H](CCC(=O)O)Oc1cc(OCc2ccsc2)ccc1C#N | – |
| 207 | > 10000 | Cc1ccccc1C(CCC(=O)O)Oc1cc(OCc2ccsc2)ccc1C(=O)O (stereo not drawn) | – |
